# High-throughput results from PubChem.
# IDH1 R132H inh – IDH1 R132H (human) inhibition; IDH1 R132H reductase, diaphorase/resazurin fluorescence, 60 min; O75874; inhibition, % at 10 µM; 70,000 tested, 0.18% active; in the data active means inhibition above about 34%; inconclusive means no clear call, values can overlap the other calls; inactive means below about 11%;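 further: 0% = DMSO and 100% = no enzyme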
# GASC1 inh – inhibitors of human demethylase GASC-1 KDM4C; 96,000 tested, 0.15% active; inhibition, % at 12.5 µM; GST-KDM4C 2-372, H3K9me3 peptide, LANCE TR-FRET;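 active means mean replicate inhibition above about 25%, with at least 55% of replicates also reaching it, limit read from the data, passing the limit was not always enough; inconclusive means only one of those two conditions met; inactive means neither condition met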
# Target sequence (Q9H3R0 2-372 limits assumed): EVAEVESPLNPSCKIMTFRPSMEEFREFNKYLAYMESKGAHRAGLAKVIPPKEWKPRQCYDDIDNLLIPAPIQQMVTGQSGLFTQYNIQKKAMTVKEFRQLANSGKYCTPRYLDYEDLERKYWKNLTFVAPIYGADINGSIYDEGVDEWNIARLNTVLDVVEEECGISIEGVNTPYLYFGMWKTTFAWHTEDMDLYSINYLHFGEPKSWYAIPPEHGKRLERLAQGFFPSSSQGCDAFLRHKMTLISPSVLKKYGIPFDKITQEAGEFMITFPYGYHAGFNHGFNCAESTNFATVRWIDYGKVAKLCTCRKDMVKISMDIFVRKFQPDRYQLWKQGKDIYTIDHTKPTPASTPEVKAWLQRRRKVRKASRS
#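 System – N-terminal GST-fused human GASC-1 (KDM4C) fragment, residues 2-372 · Input – enzyme final amount 10 nM · Technique – LANCE TR-FRET, Eu antibody, ULight-streptavidin, EDTA, ex 340 nm, em 618/671 nm · Medium – HEPES buffer, pH 7.5, plus ascorbate · Incubation – enzyme reaction 30 min, then detection 60 min, both room temperature · Reagent – H3K9me3 peptide with Fe(II)/2OG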
# T cruzi growth-1 – T. cruzi proliferation inhibition | 77,000 tested, 5.9% active | inhibition, % at 8.34 µM | T. cruzi beta-gal in NIH3T3, GalScreen luminescence, 90 h;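 active means mean inhibition above about 93%, with at least 55% of replicates each passing it, limit read from the data, passing the limit was not always enough; inconclusive means only one of those two conditions holds; inactive means neither condition holds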
# T cruzi growth-2 – blocks T. cruzi growth in NIH3T3 host cells | shares compounds with T cruzi growth-1 | T. cruzi beta-gal in NIH3T3, GalScreen luminescence, 90 h | inhibition, % at 8.35 µM | 5,600 tested, 72% active | AID 651739;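 active means mean replicate inhibition above about 95% and at least 55% of replicates individually reaching it, limit read from the data; inconclusive means only one of the two criteria is met; inactive means neither criterion is met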
# T cruzi growth-3 – inhibitors of T. cruzi proliferation; AID 651740; shares compounds with T cruzi growth-1; T. cruzi beta-gal in NIH3T3, GalScreen luminescence, 90 h; 5,600 tested, 21% active; inhibition, % at 2.09 µM;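 active means mean inhibition above about 95%, with at least 55% of replicates also reaching it, limit read from the data; inconclusive means meets just one of the two conditions; inactive means meets neither condition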;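 further: plate controls were neutral control median for no effect and positive control median for full effect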
# NIH3T3 tox – cytotoxicity in mouse NIH/3T3 fibroblasts; shares compounds with T cruzi growth-1; NIH/3T3 viability, CellTiter-Glo ATP luminescence, 90 h; cytotoxicity (signal decrease), % at 8.35 µM; 5,600 tested, 14% active; AID 651742;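 active means mean signal decrease across replicates above about 35% based on untreated-well scatter, with enough replicates individually passing, limit read from the data; inconclusive means no rule stated though some were filed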;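 further: 0% = median of neutral control wells and 100% = median of positive control wells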
# 3T3 cytotox 2 – NIH/3T3 (mouse) viability loss; inhibition, % at 24.9 µM; shares compounds with T cruzi growth-1; 5,600 tested, 56% active; NIH/3T3 viability, CellTiter-Glo ATP luminescence, 90 h;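 active means mean loss of cell viability signal at or above a set limit, and enough replicates individually reaching it; inconclusive means meets only the mean limit or only the replicate share; inactive means meets neither condition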;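 further: 0% = median of neutral control wells and 100% = median of positive control wells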
# An asterisk follows results filed as active; ? = inconclusive; / = no result shown; + = active, no number. The sample as a whole holds a higher share of hits than the screen did.
SMILES,IDH1 R132H inh,GASC1 inh,T cruzi growth-1,T cruzi growth-2,T cruzi growth-3,NIH3T3 tox,3T3 cytotox 2
CN(C)CC(=O)N1[C@H](C#N)[C@H](c2ccc(C#CC3CCCC3)cc2)[C@H]1CO,/,2.8,98.5*,95.7*,66.4,-9.4,106.5*
C[C@H](CO)N1C[C@H](C)[C@H](CN(C)C(=O)Nc2ccc(C(F)(F)F)cc2)OCCCC[C@H](C)Oc2ccc(NC(=O)Nc3ccc(F)cc3)cc2C1=O,3.5,-0.5,?,/,/,/,/
C[C@@H]1CCCCO[C@H](CN(C)C(=O)NC2CCCCC2)[C@H](C)CN([C@H](C)CO)C(=O)c2cc(NS(=O)(=O)c3cccs3)ccc2O1,/,-0.1,26.0,/,/,/,/
CC(C)CC#Cc1cnc2c(c1)C(=O)N([C@H](C)CO)C[C@@H](C)[C@@H](CN(C)S(C)(=O)=O)O2,5.3,3.4,39.2,/,/,/,/
COc1cccc(NC(=O)N(C)C[C@H]2Oc3cc(-c4ccccc4F)ccc3S(=O)(=O)N([C@H](C)CO)C[C@H]2C)c1,/,/,96.4*,110.4*,73.6,15.6,22.1
O=C(COc1cccc2ccccc12)Nc1cccc(C(=O)O)c1,0.1,/,/,/,/,/,/
N#C[C@H]1[C@@H](c2ccc(C3=CCCCC3)cc2)[C@@H](CO)N1C(=O)c1cccc(F)c1,-0.8,5.3,60.6,/,/,/,/
Cc1cccc(NC(=O)CN(C)S(=O)(=O)c2ccc3ccccc3c2)c1C,0.2,/,/,/,/,/,/
O=C(NCCN1CCCCC1)[C@@H]1N[C@@H]2c3ccc(-c4cccnc4)c(=O)n3C[C@@H]2[C@H]1CO,/,-4.6,-95.1,/,/,/,/
COc1cccc(C#Cc2ccc([C@H]3[C@H](CO)N4C(=O)CN(S(=O)(=O)c5ccccc5C)C[C@@H]34)cc2)c1,/,-1.2,/,/,/,/,/
C[C@H]1CN([C@@H](C)CO)C(=O)c2cc(C#Cc3ccccn3)cnc2O[C@H]1CN(C)Cc1cncnc1,0.1,1.0,71.9,/,/,/,/
COc1ccc(C#Cc2ccc3c(c2)O[C@H](CN(C)C(=O)Nc2cccc(OC)c2)[C@H](C)CN([C@H](C)CO)S3(=O)=O)cc1,/,-1.7,97.9*,105.1*,110.5*,1.3,10.7
COc1cccc(-c2ccc([C@H]3[C@@H](C#N)N(C(=O)c4ccccn4)[C@@H]3CO)cc2)c1,/,-2.0,80.7,/,/,/,/
COc1ccccc1-c1ccc([C@H]2[C@H](CO)N3CCCCN(C(=O)c4cccnc4)C[C@@H]23)cc1,/,-0.1,97.5*,?,69.9,?,39.4*
CCNC(=O)[C@@H]1[C@@H](CO)[C@@H]2Cn3c(cccc3=O)[C@@H]2N1CC1CCCCC1,/,2.7,+,-27.1,-24.4,-4.1,-8.0
O=C(NC[C@@H]1[C@H](c2ccccc2)[C@H](CO)N1C(=O)C1CC1)NC1CCCC1,/,-1.3,36.3,/,/,/,/
COc1ccc(F)cc1S(=O)(=O)n1cnc2cc(C)c(C)cc21,-0.8,/,/,/,/,/,/
C[C@H]1CN([C@@H](C)CO)S(=O)(=O)c2ccc(/C=C/c3ccccc3)cc2O[C@H]1CN(C)C(=O)Nc1cc(F)ccc1F,-0.9,-0.7,/,/,/,/,/
O=C(COc1cccc(C(F)(F)F)c1)NCc1ccco1,1.2,/,/,/,/,/,/
C[C@H](CO)N1C[C@H](C)[C@H](CN(C)Cc2ccncc2)OCCCC[C@H](C)Oc2ccc(NC(=O)Nc3ccc(C(F)(F)F)cc3)cc2C1=O,-1.5,3.4,94.1,/,/,/,/
CCCN(C)C[C@H]1Oc2cc(C#Cc3cccc(F)c3)ccc2S(=O)(=O)N([C@H](C)CO)C[C@H]1C,0.1,7.5,19.6,/,/,/,/
C[C@H](CO)N1C[C@H](C)[C@@H](CN(C)S(=O)(=O)c2ccc(Cl)cc2)OCCCC[C@H](C)Oc2ccc(NC(=O)C3CCCCC3)cc2C1=O,/,-1.2,107.5*,104.4*,45.7,-22.3,-4.0
CC(C)C#Cc1ccc2c(c1)O[C@H](CN(C)CC1CC1)[C@H](C)CN([C@@H](C)CO)S2(=O)=O,-0.1,-0.1,50.5,/,/,/,/
CCCc1occc(=O)c1CC=O,-0.2,/,/,/,/,/,/
O=C(NC1CCCC1)N1CCCCN2[C@H](C1)[C@H](c1ccc(-c3cncnc3)cc1)[C@@H]2CO,/,-0.4,?,107.1*,-12.6,-22.1,-4.5
SMILES,IDH1 R132H inh,GASC1 inh,T cruzi growth-1,T cruzi growth-2,T cruzi growth-3,NIH3T3 tox,3T3 cytotox 2
Cn1cnc(S(=O)(=O)N2CC[C@@H]3[C@H](CO)Nc4ccc(C#Cc5ccc(F)cc5)cc4[C@@H]32)c1,/,-0.2,9.2,/,/,/,/
CC(C)C#Cc1ccc2c(c1)O[C@@H](CN(C)C(=O)c1cccc(F)c1)[C@@H](C)CN([C@H](C)CO)S2(=O)=O,-5.0,-1.2,104.7*,101.8*,61.4,14.9,53.9*
C[C@H](O)C#Cc1ccc([C@H]2[C@H]3CN(S(=O)(=O)c4ccccc4)CCCCN3[C@H]2CO)cc1,/,-0.6,?,97.1*,19.9,3.1,5.7
C[C@H]1CN([C@@H](C)CO)C(=O)Cc2cc(NC(=O)Nc3ccc(F)cc3)ccc2O[C@H]1CN(C)CC1CC1,-0.3,-0.4,8.0,/,/,/,/
OC[C@H]1Nc2ccc(C#Cc3ccccc3)cc2[C@@H]2[C@H]1CCN2Cc1nccs1,/,0.4,97.9*,97.4*,100.6*,-2.6,104.0*
C[C@@H]1CCCCO[C@@H](CN(C)Cc2ccc(Cl)c(Cl)c2)[C@H](C)CN([C@@H](C)CO)C(=O)c2cc(NC(=O)Nc3cccc4ccccc34)ccc2O1,/,-1.0,125.5*,109.9*,112.0*,16.5,1.1
O=C(Nc1ccc2c(c1)[C@@H]1C[C@@H](CC(=O)N3CCOCC3)O[C@H](CO)[C@@H]1O2)C1CCOCC1,0.2,3.4,14.3,/,/,/,/
CCCNC(=O)N1CC2(C1)[C@@H](c1ccccc1)[C@@H](CO)N2C(=O)c1cccnc1,/,0.1,/,/,/,/,/
C/C=C/c1ccc([C@H]2[C@H](CO)N3CCCCN(S(=O)(=O)c4ccc(F)cc4)C[C@@H]23)cc1,/,0.3,111.5*,108.2*,56.9,22.1,101.8*
OC[C@@H]1[C@@H](c2ccc(C3=CCCC3)cc2)[C@@H]2CN(CCC(F)(F)F)CCCCN12,/,/,88.6,/,/,/,/
C[C@H]1CN([C@@H](C)CO)C(=O)c2cc(-c3ccc(F)cc3)cnc2O[C@@H]1CN(C)C(=O)NC1CCCC1,0.3,0.0,-65.7,/,/,/,/
N#C[C@@H]1[C@H](c2ccc(C#CC3CCCC3)cc2)[C@@H](CO)N1C(=O)Cc1ccccn1,/,-1.3,/,/,/,/,/
COc1ccccc1S(=O)(=O)N(C)C[C@H]1Oc2cc(C#CCC3CCCC3)ccc2S(=O)(=O)N([C@@H](C)CO)C[C@@H]1C,0.1,14.1,/,/,/,/,/
O=C(C1CC1)N1CC[C@@H]2[C@H](CO)Nc3ccc(C#Cc4ccc(F)cc4)cc3[C@@H]21,/,7.1,64.5,/,/,/,/
COc1ccccc1S(=O)(=O)N(C)C[C@@H]1Oc2cc(/C=C/c3ccccc3)ccc2S(=O)(=O)N([C@H](C)CO)C[C@H]1C,-0.1,1.7,123.8*,104.8*,103.4*,63.2*,70.8*
